In ChEMBL document CHEMBL3045425, “Isolation and identification of precocenes and piperitone from essential oils as specific inhibitors of trichothecene production by Fusarium graminearum” (J Agric Food Chem, 2009):
Active and inactive are the calls of the source. The calls are words filed in the database; no cut-off is given here.

Columns and labels:
Fusarium graminearum [1] = test: microbe, parasite or virus in culture; format: functional
Fusarium graminearum [2] = format: functional, organism-based
Fusarium graminearum [3] = test: microbe, parasite or virus in culture; format: functional, organism-based; conditions: 168 h
Fusarium graminearum [4] = test: microbe, parasite or virus in culture; format: functional; remark: listed apart in the source
Fusarium graminearum [5] = test: Growth inhibition of Fusarium graminearum assessed as mycelial weight at 26.5 degC after 7 days; format: organism-based; conditions: in vivo, 168 h
Outline: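 Methanolic sample added to 5 mL SYEP (sucrose 5%, yeast extract 0.1%, polypeptone 0.1%), final methanol 0.3%. Inoculated with 1 × 10^5 spores/tube and shaken at 300 rpm, 26.5 °C, for 7 days. Mycelia were collected on cheesecloth, washed with water, dried at 100 °C for 3 h and weighed.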

Fusarium graminearum [6] = format: functional, organism-based; remark: listed apart in the source
Fusarium graminearum [7] = test: Downregulation of Tri10 gene expression in Fusarium graminearum at 26.5 degC measured after 48 to 96 hr by quantitative-RT-PCR analysis; format: functional, organism-based
Outline: (§1)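 SYEP liquid medium (5 mL/tube) inoculated with 1 × 10^5 spores and shaken at 300 rpm, 26.5 °C, with or without compound at 3 or 30 µM, for 48, 96 or 144 h. Total RNA was taken from the mycelia. SYBR Green real-time RT-PCR was run on cDNA from 0.005 µg RNA: 95 °C 10 min, then 40 cycles of 95 °C 15 s / 60 °C 1 min. β-tubulin mRNA was the reference; n = 3.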

Fusarium graminearum [8] = test: Effect on deoxynivalenol synthetic pathway intermediates accumulation in Fusarium graminearum at 30 uM by TLC analysis; format: functional, organism-based
Outline: (§2)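 Pooled broth (5 × 10 mL) was split into filtrate and mycelia. Filtrate was extracted with ethyl acetate and mycelia with methanol. n-Hexane and ethyl acetate fractions were examined spectroscopically for intermediate signals such as trichodiene.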

Fusarium graminearum [9] = test: Downregulation of Tri5 gene expression in Fusarium graminearum at 3 to 30 uM at 26.5 degC measured after 48 to 144 hr by quantitative-RT-PCR analysis; format: functional, organism-based
Outline: as §1

Fusarium graminearum [10] = test: Downregulation of Tri6 gene expression in Fusarium graminearum at 26.5 degC measured after 48 to 96 hr by quantitative-RT-PCR analysis; format: functional, organism-based
Outline: as §1

Fusarium graminearum [11] = test: Downregulation of Tri4 gene expression in Fusarium graminearum at 3 to 30 uM at 26.5 degC measured after 48 to 144 hr by quantitative-RT-PCR analysis; format: functional, organism-based
Outline: as §1

Fusarium graminearum [12] = test: Downregulation of Tri4 gene expression in Fusarium graminearum at 300 to 1000 uM measured after 72 hr by quantitative-RT-PCR analysis; format: functional, organism-based
Outline: (§3)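 Spores (1 × 10^5/tube) grown in 5 mL SYEP medium with shaking at 300 rpm, 26.5 °C, for 72 h, with or without compound at 300 or 1000 µM. Mycelial total RNA was used for SYBR Green qRT-PCR on cDNA from 0.005 µg RNA: 95 °C 10 min, then 40 cycles of 95 °C 15 s / 60 °C 1 min. Normalised to β-tubulin mRNA; n = 3.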

Fusarium graminearum [13] = test: Downregulation of Tri5 gene expression in Fusarium graminearum at 300 to 1000 uM measured after 72 hr by quantitative-RT-PCR analysis; format: functional, organism-based
Outline: as §3

Fusarium graminearum [14] = test: Downregulation of Tri10 gene expression in Fusarium graminearum at 300 to 1000 uM measured after 72 hr by quantitative-RT-PCR analysis; format: functional, organism-based
Outline: as §3

Fusarium graminearum [15] = test: Effect on deoxynivalenol synthetic pathway intermediates accumulation in Fusarium graminearum at 1000 uM by TLC analysis; format: functional, organism-based
Outline: as §2

Fusarium graminearum [16] = test: Downregulation of Tri6 gene expression in Fusarium graminearum at 300 to 1000 uM measured after 72 hr by quantitative-RT-PCR analysis; format: functional, organism-based
Outline: as §3

Fusarium culmorum = test: Inhibition of 3-acetyldeoxynivalenol production by Fusarium culmorum in liquid culture; format: functional, organism-based

COc1ccc2c(c1)OC(C)(C)C=C2 [PROCOCENE I]
inhibition at 152 ppm (Fusarium graminearum [1]): 25% | IC50 (Fusarium graminearum [2]): 1.3 ppm | IC50 (Fusarium graminearum [3]): 16.6 µM | inhibition at 5.7 ppm (Fusarium graminearum [4]): 20%

COc1cc2c(cc1OC)OC(C)(C)C=C2 [PROCOCENE II]
Activity (Fusarium graminearum [5]): Non-toxic | IC50 (Fusarium graminearum [6]): 2 ppm | inhibition (Fusarium graminearum [7]): Dose-dependent effect | Activity (Fusarium graminearum [8]): inactive | inhibition (Fusarium graminearum [9]): Active | IC50 (Fusarium graminearum [2]): 0.36 ppm | inhibition (Fusarium graminearum [10]): Dose-dependent effect | IC50 (Fusarium graminearum [3]): 1.2 µM | inhibition (Fusarium graminearum [11]): Active

CC1=CC(=O)[C@@H](C(C)C)CC1 [(-)-PIPERITONE]
Activity (Fusarium graminearum [5]): Non-toxic | inhibition at 152 ppm (Fusarium graminearum [1]): 25% | inhibition (Fusarium graminearum [12]): Active | inhibition (Fusarium graminearum [13]): Active | IC50 (Fusarium graminearum [2]): 61.2 ppm | inhibition (Fusarium graminearum [14]): Active | IC50 (Fusarium graminearum [3]): 306 µM | Activity (Fusarium graminearum [15]): inactive | inhibition (Fusarium graminearum [16]): Active | inhibition at 5.7 ppm (Fusarium graminearum [4]): 20%

CC(=O)c1cccc2oc(=O)[nH]c12 [4-ACETYL-2-BENZOXAZOLINONE]
IC50 (Fusarium culmorum): 4 µM
